Assay [1] deals with Enterococcus faecalis. Kind of assay: Antibacterial activity against vancomycin-resistant and teicoplanin-sensitive Enterococcus faecalis ATCC 51299 harboring vanB gene after 18 hrs by broth microdilution method. In kind it is functional. The settings on record: ATCC 51299, 18 h.
Assay [2] relates to Staphylococcus epidermidis. Kind of assay: Bactericidal activity against biofilm of Staphylococcus epidermidis ATCC 35984 after overnight incubation. The format is functional. The settings on record: RP62A.
Assay [3] deals with Enterococcus faecalis. Kind of assay: Bactericidal activity against vancomycin-resistant and teicoplanin-sensitive Enterococcus faecalis ATCC 51299 harboring vanB gene after overnight incubation. The format is functional.
Assay [4] relates to Staphylococcus aureus. Kind of assay: Bactericidal activity against methicillin-sensitive Staphylococcus aureus ATCC 33591 after overnight incubation. In kind it is functional.
Assay [5] relates to Bacillus subtilis. Nature of the assay: Bactericidal activity against Bacillus subtilis ATCC 6633 after overnight incubation. The format is functional.
For assay [6], the system named is Staphylococcus aureus. Nature of the assay: Bactericidal activity against methicillin-sensitive Staphylococcus aureus ATCC 29213 after overnight incubation. In kind it is functional.
In assay [7] the test system is Staphylococcus epidermidis. Nature of the assay: Bactericidal activity against Staphylococcus epidermidis after overnight incubation. The format is functional.
The subject of assay [8] is Bacillus subtilis. Kind of assay: Antibacterial activity against Bacillus subtilis ATCC 6633 after 18 hrs by broth microdilution method. In kind it is functional. The settings on record: ATCC 6633, 18 h.
Assay [9] concerns Enterococcus faecalis. Nature of the assay: Bactericidal activity against vancomycin and teicoplanin-sensitive Enterococcus faecalis ATCC 29212 after overnight incubation. In kind it is functional.
Assay [10] deals with Enterococcus faecalis. Nature of the assay: Antibacterial activity against vancomycin and teicoplanin-resistant Enterococcus faecalis 15376 harboring vanA gene after 18 hrs by broth microdilution method. As to conditions: Enterococcus faecalis, 15376, 18 h. In kind it is functional.
The subject of assay [11] is H3N2 subtype. Kind of assay: Antiviral activity against Influenza A virus (A/Hong Kong/7/87(H3N2)) assessed as inhibition of virus-induced cytopathic effect at highest concentration by cell-based assay. In kind it is functional, organism-based. As to conditions: A/Hong Kong/7/1987(H3N2). An outline of the steps:
(§1)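 Virus-induced cytopathic effect is scored visually in infected cell cultures. EC50 is defined as the compound concentration producing 50% inhibition of the CPE. A compound is recorded as not active when there is no inhibition at the highest concentration tested or at a subtoxic concentration.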

Assay [12] concerns Staphylococcus aureus. Kind of assay: Antibacterial activity against methicillin-sensitive Staphylococcus aureus ATCC 29213 after 18 hrs by broth microdilution method. As to conditions: ATCC 29213, 18 h. The format is functional.
In assay [13] the test system is Influenza B virus. Kind of assay: Antiviral activity against Influenza B virus (B/Hong Kong/5/72) assessed as inhibition of virus-induced cytopathic effect at highest concentration by cell-based assay. In kind it is functional. As to conditions: B/Hong Kong/05/1972. An outline of the steps:
as §1

Assay [14] concerns Enterococcus faecalis. Nature of the assay: Antibacterial activity against vancomycin and teicoplanin-sensitive Enterococcus faecalis ATCC 29212 after 18 hrs by broth microdilution method. The format is functional. The settings on record: ATCC 29212, 18 h.
Assay [15] concerns Influenza B virus. Nature of the assay: Antiviral activity against Influenza B virus (B/Hong Kong/5/72) assessed as cell viability at subtoxic concentration by cell-based MTS assay. In kind it is functional. As to conditions: B/Hong Kong/05/1972.
Assay [16] has as its system Influenza A virus. Kind of assay: Antiviral activity against Influenza A virus (A/Puerto Rico/8/34(H1N1)) assessed as cell viability at subtoxic concentration by cell-based MTS assay. In kind it is functional, organism-based. As to conditions: A/Puerto Rico/8/1934(H1N1).
For assay [17], the system named is Staphylococcus aureus. Nature of the assay: Antibacterial activity against methicillin-sensitive Staphylococcus aureus ATCC 33591 after 18 hrs by broth microdilution method. In kind it is functional. As to conditions: ATCC 33591, 18 h.
Assay [18] relates to H3N2 subtype. Nature of the assay: Antiviral activity against Influenza A virus (A/Hong Kong/7/87(H3N2)) assessed as cell viability at subtoxic concentration by cell-based MTS assay. The format is functional, organism-based. The settings on record: A/Hong Kong/7/1987(H3N2).
In assay [19] the test system is Staphylococcus epidermidis. Nature of the assay: Antibacterial activity against Staphylococcus epidermidis after 18 hrs by broth microdilution method. In kind it is functional.
Assay [20] concerns Staphylococcus epidermidis. Nature of the assay: Antibacterial activity against biofilm of Staphylococcus epidermidis ATCC 35984 after 18 hrs by broth microdilution method. As to conditions: RP62A. The format is functional.
In assay [21] the test system is Enterococcus faecalis. Nature of the assay: Bactericidal activity against vancomycin and teicoplanin-resistant Enterococcus faecalis 15376 harboring vanA gene after overnight incubation. In kind it is functional.
Assay [22] has as its system Influenza A virus. Kind of assay: Antiviral activity against Influenza A virus (A/Puerto Rico/8/34(H1N1)) assessed as inhibition of virus-induced cytopathic effect at highest concentration by cell-based assay. As to conditions: A/Puerto Rico/8/1934(H1N1). In kind it is functional, organism-based. The method in brief:
as §1

Three compounds from ChEMBL document CHEMBL1156074, “Diazo transfer-click reaction route to new, lipophilic teicoplanin and ristocetin aglycon derivatives with high antibacterial and anti-influenza virus activity: an aggregation and receptor binding study” (J Med Chem, 2009) can be followed below.

Values after ≈ are worked out from the molar mass of the structure shown. Active and inactive are the calls of the source. A value given as a limit tells only on which side of the number the result lay.

Consider `CN[C@H](CC(C)C)C(=O)N[C@H]1C(=O)N[C@@H](CC(N)=O)C(=O)N[C@H]2C(=O)N[C@H]3C(=O)N[C@H](C(=O)N[C@H](C(=O)O)c4cc(O)cc(O)c4-c4cc3ccc4O)[C@H](O)c3ccc(c(Cl)c3)Oc3cc2cc(c3O[C@@H]2O[C@H](CO)[C@@H](O)[C@H](O)[C@H]2O[C@H]2C[C@](C)(N)[C@H](O)[C@H](C)O2)Oc2ccc(cc2Cl)[C@H]1O` [VANCOMYCIN], for which the MIC is 16 µg/mL (≈ 11 µM) in the assay with Enterococcus faecalis [1], 1 µg/mL (≈ 0.69 µM) in the assay on Bacillus subtilis [8] and greater than 256 µg/mL in the assay with Enterococcus faecalis [10]. The MBC in assay [2] was 4 µg/mL (≈ 2.76 µM); with Enterococcus faecalis [3], 16 µg/mL (≈ 11 µM); with Staphylococcus aureus [4], 4 µg/mL (≈ 2.76 µM); against Bacillus subtilis [5], 4 µg/mL (≈ 2.76 µM); against Staphylococcus aureus [6], 4 µg/mL (≈ 2.76 µM); in [7], 4 µg/mL (≈ 2.76 µM). The MBC with Enterococcus faecalis [9] was 16 µg/mL (≈ 11 µM).

As to `CCCCCCCCCCOCc1cn([C@H]2C(=O)N[C@@H]3Cc4ccc(c(Cl)c4)Oc4cc5cc(c4O)Oc4ccc(cc4Cl)[C@@H](O[C@@H]4O[C@H](CO)[C@@H](O)[C@H](O)[C@H]4NC(C)=O)[C@@H]4NC(=O)[C@H](NC(=O)[C@@H]5NC(=O)[C@@H](NC3=O)c3cc(O)cc(c3)Oc3cc2ccc3O)c2ccc(O)c(c2)-c2c(O)cc(O)cc2[C@H](C(=O)O)NC4=O)nn1`, the MIC in the assay with Enterococcus faecalis [1] stood at 0.5 µg/mL (≈ 0.308 µM); against Staphylococcus aureus [12], 0.5 µg/mL (≈ 0.308 µM); against Enterococcus faecalis [14], 0.5 µg/mL (≈ 0.308 µM); against Staphylococcus aureus [17] it was 0.5 µg/mL (≈ 0.308 µM); against Bacillus subtilis [8], 2 µg/mL (≈ 1.23 µM); in assay [19], 0.5 µg/mL (≈ 0.308 µM). The MIC (in assay [20]; against Enterococcus faecalis [10]) was 0.5 µg/mL (≈ 0.308 µM) in each case. The inhibition result in the assay with H3N2 subtype [11], with Influenza B virus [13], in the assay with Influenza B virus [15], with Influenza A virus [16], in the assay on H3N2 subtype [18] and with Influenza A virus [22] was “inactive” throughout. Moreover, the MBC in [2] turned out to be 0.25 µg/mL (≈ 0.154 µM); in the assay with Enterococcus faecalis [3], 0.25 µg/mL (≈ 0.154 µM); in the assay on Staphylococcus aureus [4], 0.25 µg/mL (≈ 0.154 µM); in the assay on Bacillus subtilis [5], 0.25 µg/mL (≈ 0.154 µM); against Staphylococcus aureus [6], 0.25 µg/mL (≈ 0.154 µM); in assay [7], 0.5 µg/mL (≈ 0.308 µM). The MBC with Enterococcus faecalis [9] and against Enterococcus faecalis [21] was 0.25 µg/mL (≈ 0.154 µM) each time.

`CCCCCCCCCCOCc1cn([C@H]2C(=O)N[C@@H]3Cc4ccc(c(Cl)c4)Oc4cc5cc(c4O)Oc4ccc(cc4Cl)[C@@H](O)[C@@H]4NC(=O)[C@H](NC(=O)[C@@H]5NC(=O)[C@@H](NC3=O)c3cc(O)cc(c3)Oc3cc2ccc3O)c2ccc(O)c(c2)-c2c(O)cc(O)cc2[C@H](C(=O)OC)NC4=O)nn1`: the MIC turned out to be 64 µg/mL (≈ 44.6 µM) against Enterococcus faecalis [1]; 128 µg/mL (≈ 89.2 µM) against Staphylococcus aureus [12]; 32 µg/mL (≈ 22.3 µM) in the assay on Enterococcus faecalis [14]; 64 µg/mL (≈ 44.6 µM) against Staphylococcus aureus [17]; 0.5 µg/mL (≈ 0.348 µM) in the assay on Bacillus subtilis [8]; 16 µg/mL (≈ 11.1 µM) in assay [19]. Further, the MIC in assay [20] amounted to 256 µg/mL (≈ 178 µM); against Enterococcus faecalis [10], 128 µg/mL (≈ 89.2 µM). Also, the inhibition result in the assay on H3N2 subtype [11], in the assay on Influenza B virus [13], in the assay with Influenza B virus [15], in the assay on Influenza A virus [16], in the assay with H3N2 subtype [18] and in the assay with Influenza A virus [22] was “inactive” in each case. The MBC worked out at 256 µg/mL (≈ 178 µM) in assay [2]; 256 µg/mL (≈ 178 µM) against Enterococcus faecalis [3]; 256 µg/mL (≈ 178 µM) in the assay on Staphylococcus aureus [4]; 0.5 µg/mL (≈ 0.348 µM) against Bacillus subtilis [5]; 256 µg/mL (≈ 178 µM) against Staphylococcus aureus [6]; 64 µg/mL (≈ 44.6 µM) in assay [7]. Besides, the MBC worked out at 128 µg/mL (≈ 89.2 µM) in the assay with Enterococcus faecalis [9] and 256 µg/mL (≈ 178 µM) against Enterococcus faecalis [21].
